Active and inactive are the calls of the source. No cut-off for these calls is given here.
Experiments:
[1] = Cytotoxicity against human HaCaT cells assessed as cell viability incubated for 48 hrs by MTT assay; format: toxicity, cell-based
Method in brief: (§1)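 Cells seeded at 5000/well, held 24 h at 37 °C, 5% CO2, then exposed 48 h to 100, 50, 25, 12.5, 6.3 or 3.1 μM, with an untreated control. Then 0.5 mg mL⁻¹ MTT in FBS-free DMEM for 4 h at 37 °C, formazan dissolved in DMSO and read at 570 nm. IC50 is the mean ± SD of at least three independent experiments; 5-FU served as positive control.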

[2] = system: COLO-829; experiment: Cytotoxicity against human COLO-829 cells assessed as cell viability incubated for 48 hrs by MTT assay; format: functional, cell-based; details: COLO-829, 48 h; method in brief: as §1
[3] = system: HepG2; experiment: Cytotoxicity against human HepG2 cells assessed as cell viability incubated for 48 hrs by MTT assay; format: functional, cell-based; details: HepG2, 48 h; method in brief: as §1
[4] = system: A549; experiment: Cytotoxicity against human A549 cells assessed as cell viability incubated for 48 hrs by MTT assay; format: functional, cell-based; details: A549, 48 h; method in brief: as §1
[5] = system: HeLa; experiment: Cytotoxicity against human HeLa cells assessed as cell viability incubated for 48 hrs by MTT assay; format: functional, cell-based
Method in brief: (§2)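 5000 cells/well preincubated 24 h at 37 °C, 5% CO₂, then exposed to 3.1–100 μM for 48 h; untreated control, 5-FU positive control. MTT at 0.5 mg/mL in FBS-free DMEM for 4 h, formazan dissolved in DMSO, absorbance read at 570 nm. IC50 taken as half-maximal inhibitory concentration; mean ± SD of at least three independent experiments.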

[6] = system: HeLa; experiment: Induction of apoptosis in human HeLa cells assessed as early apoptotic cells at 3.7 uM incubated for 48 hrs by Annexin V-FITC/PI staining based flow cytometry analysis (reference value: 2.56%); format: functional
[7] = system: HeLa; experiment: Induction of apoptosis in human HeLa cells assessed as necrotic cells at 7.3 uM incubated for 48 hrs by Annexin V-FITC/PI staining based flow cytometry analysis (reference value: 0.12%); format: functional
[8] = system: HeLa; experiment: Induction of apoptosis in human HeLa cells assessed as viable cells at 14.5 uM incubated for 48 hrs by Annexin V-FITC/PI staining based flow cytometry analysis (reference value: 91.2%); format: functional; details: read-out: Activity
[9] = system: Mitochondrial membrane; experiment: Induction of mitochondrial membrane potential depolarization in human HeLa cells assessed as red fluorescence intensity at 7.3 uM incubated for 48 hrs by JC-1 staining based flow cytometric analysis (reference value: 95.8); format: cell membranes
Method in brief: (§3)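 HeLa cells grown in 10 cm dishes and left to attach overnight, then treated 48 h at 0, 3.7, 7.3 or 14.5 μM. Stained with JC-1 per kit instructions. Red (J-aggregate, 590 nm) and green (monomer, 527–529 nm) fluorescence read by flow cytometry. Red/green ratio expressed as % of untreated cells. At least triplicate; one-way ANOVA.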

[10] = Selectivity index, ratio of IC50 for cytotoxicity against human HaCaT cells assessed as cell viability to IC50 for cytotoxicity against human HeLa cells assessed as cell viability; format: toxicity, cell-based; details: HaCaT cells versus HeLa cells, read-out: Ratio IC50
Method in brief: (§4)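 Selectivity index is IC50 in non-cancer HaCaT keratinocytes divided by IC50 in the cancer line. Both IC50 values came from MTT viability after 48 h exposure (5000 cells/well, 3.1–100 μM, absorbance at 570 nm), each a mean of at least three independent experiments.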

[11] = system: Mitochondrial membrane; experiment: Induction of mitochondrial membrane potential depolarization in human HeLa cells assessed as red fluorescence intensity at 3.7 uM incubated for 48 hrs by JC-1 staining based flow cytometric analysis (reference value: 95.8); format: cell membranes; method in brief: as §3
[12] = system: HeLa; experiment: Induction of apoptosis in human HeLa cells assessed as necrotic cells at 3.7 uM incubated for 48 hrs by Annexin V-FITC/PI staining based flow cytometry analysis (reference value: 0.12%); format: functional
[13] = system: HeLa; experiment: Antiproliferative activity against human HeLa cells assessed as inhibition of colony formation at 1.5 to 12 uM incubated for 14 days by crystal violet staining based analysis; format: functional, cell-based; details: dose 1.5-12 µM, time 14.0 day
Method in brief: (§5)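 1000 HeLa cells per 3.5 cm dish, treated after attachment with 0, 1.5, 3, 6 or 12 μM for 14 days, medium refreshed every 2 days. Cells were fixed in 100% methanol for 30 min and stained with 0.1% crystal violet for 30 min. Colonies were imaged and counted, normalised to control wells. At least triplicate.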

[14] = system: Mitochondrial membrane; experiment: Induction of mitochondrial membrane potential depolarization in human HeLa cells assessed as green fluorescence intensity at 7.3 uM incubated for 48 hrs by JC-1 staining based flow cytometric analysis (reference value: 3.28; format: cell membranes; method in brief: as §3
[15] = system: HeLa; experiment: Induction of ROS production in human HeLa cells incubated for 48 hrs by H2DCFDA dye-based flow cytometry analysis; format: functional, cell-based; details: dose 3.7-14.5 µM
Method in brief: (§6)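 HeLa cells exposed to 0, 3.7, 7.3 or 14.5 μM for 48 h, trypsinised, washed in PBS, then loaded with H₂DCFDA (final 10 μM) at 37 °C for 30 min in the dark. DCF fluorescence (ex 498/em 522 nm) read by flow cytometry and expressed as percent of untreated cells. At least triplicate.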

[16] = system: Mitochondrial membrane; experiment: Induction of mitochondrial membrane potential depolarization in human HeLa cells assessed as red fluorescence intensity at 14.5 uM incubated for 48 hrs by JC-1 staining based flow cytometric analysis (reference value: 95.8); format: cell membranes; method in brief: as §3
[17] = system: HeLa; experiment: Anti-migration activity in human HeLa cells assessed as increase in wound width at 14.5 uM incubated 24 hrs by wound-healing assay (reference value: 61%); format: functional
[18] = system: HeLa; experiment: Induction of apoptosis in human HeLa cells assessed as viable cells at 3.7 uM incubated for 48 hrs by Annexin V-FITC/PI staining based flow cytometry analysis (reference value: 91.2%); format: functional; details: read-out: Activity
[19] = system: Mitochondrial membrane; experiment: Induction of mitochondrial membrane potential depolarization in human HeLa cells assessed as green fluorescence intensity at 14.5 uM incubated for 48 hrs by JC-1 staining based flow cytometric analysis (reference value: 3.28); format: cell membranes; method in brief: as §3
[20] = system: HeLa; experiment: Induction of apoptosis in human HeLa cells assessed as late apoptotic cells at 14.5 uM incubated for 48 hrs by Annexin V-FITC/PI staining based flow cytometry analysis (reference value: 6.10 %); format: functional
[21] = system: HeLa; experiment: Induction of apoptosis in human HeLa cells assessed as necrotic cells at 14.5 uM incubated for 48 hrs by Annexin V-FITC/PI staining based flow cytometry analysis (reference value: 0.12%); format: functional
[22] = system: HeLa; experiment: Induction of apoptosis in human HeLa cells assessed as late apoptotic cells at 3.7 uM incubated for 48 hrs by Annexin V-FITC/PI staining based flow cytometry analysis (reference value: 6.10 %); format: functional
[23] = system: Mitochondrial membrane; experiment: Induction of mitochondrial membrane potential depolarization in human HeLa cells assessed as green fluorescence intensity at 3.7 uM incubated for 48 hrs by JC-1 staining based flow cytometric analysis (reference value: 3.28); format: cell membranes; method in brief: as §3
[24] = system: HeLa; experiment: Antiproliferative activity against human HeLa cells assessed as inhibition of colony formation at 12 uM incubated for 14 days by crystal violet staining based analysis; format: functional, cell-based; details: time 14.0 day; method in brief: as §5
[25] = system: HeLa; experiment: Induction of apoptosis in human HeLa cells assessed as late apoptotic cells at 7.3 uM incubated for 48 hrs by Annexin V-FITC/PI staining based flow cytometry analysis (reference value: 6.10 %); format: functional
[26] = system: HeLa; experiment: Anti-migration activity in human HeLa cells assessed as inhibition of cell migration at 14.5 uM incubated 24 hrs by wound-healing assay; format: functional; set-up: scale not given: the % may be the effect or the level left
[27] = system: HeLa; experiment: Induction of ROS production in human HeLa cells at 7.3 uM incubated for 48 hrs by H2DCFDA dye-based flow cytometry analysis; format: functional; method in brief: as §6
[28] = system: HeLa; experiment: Induction of apoptosis in human HeLa cells assessed as necrotic cells incubated for 48 hrs by Annexin V-FITC/PI staining based flow cytometry analysis; format: functional, cell-based; details: dose 3.7-14.5 µM
[29] = Selectivity index, ratio of IC50 for cytotoxicity against human HaCaT cells assessed as cell viability to IC50 for cytotoxicity against human A549 cells assessed as cell viability; format: toxicity, cell-based; details: HaCaT cells versus A549 cells; method in brief: as §4
[30] = system: A-375; experiment: Cytotoxicity against human A-375 cells assessed as cell viability incubated for 48 hrs by MTT assay; format: functional, cell-based; details: A-375, 48 h; method in brief: as §2
[31] = system: HeLa; experiment: Induction of ROS production in human HeLa cells at 3.7 uM incubated for 48 hrs by H2DCFDA dye-based flow cytometry analysis; format: functional; method in brief: as §6
[32] = Selectivity index, ratio of IC50 for cytotoxicity against human HaCaT cells assessed as cell viability to IC50 for cytotoxicity against human HepG2 cells assessed as cell viability; format: toxicity, cell-based; details: HaCaT cells versus HepG2 cells; method in brief: as §4
[33] = system: Mitochondrial membrane; experiment: Induction of mitochondrial membrane potential depolarization in human HeLa cells assessed as decrease in red to green fluorescence intensity ratio at 3.7 to 14.5 uM incubated for 48 hrs by JC-1 staining based flow cytometric analysis; details: dose 3.7-14.5 µM
Method in brief: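 HeLa cells attached overnight, then treated at 0, 3.7, 7.3 or 14.5 μM for 48 h and stained with JC-1. Red (590 nm) and green (527–529 nm) fluorescence measured by flow cytometry. Red/green ratio expressed as percent of untreated cells; one-way ANOVA, at least triplicate.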

[34] = system: HeLa; experiment: Induction of apoptosis in human HeLa cells assessed as viable cells at 7.3 uM incubated for 48 hrs by Annexin V-FITC/PI staining based flow cytometry analysis (reference value: 91.2%); format: functional; details: read-out: Activity
[35] = system: HeLa; experiment: Induction of apoptosis in human HeLa cells assessed as early apoptotic cells at 14.5 uM incubated for 48 hrs by Annexin V-FITC/PI staining based flow cytometry analysis (reference value: 2.56%); format: functional
[36] = system: HeLa; experiment: Induction of ROS production in human HeLa cells at 14.5 uM incubated for 48 hrs by H2DCFDA dye-based flow cytometry analysis; format: functional; method in brief: as §6
[37] = system: HeLa; experiment: Induction of apoptosis in human HeLa cells assessed as early apoptotic cells at 7.3 uM incubated for 48 hrs by Annexin V-FITC/PI staining based flow cytometry analysis (reference value: 2.56%); format: functional

SMILES: O=c1[nH]cc(F)c(=O)[nH]1 [FLUOROURACIL]
- IC50 at 48 h [1]: 30 µM
- IC50 [2]: 48.7 µM
- IC50 [3]: 16.6 µM
- IC50 [4]: 72.6 µM
- IC50 [5]: 14.5 µM

SMILES: CN(C)CCNCCc1ccc2c(Cl)cc(Cl)c(N)c2n1.Cl.Cl.Cl
- Activity [6]: 2.56%
- IC50 at 48 h [1]: 41.1 µM
- Activity [7]: 0.1%
- viability at 14.5 µM [8]: 49.3%
- Flu intensity [9]: 91.2
- IC50 [2]: 40.2 µM
- selectivity ratio [10]: 2.8
- Flu intensity [11]: 93.9
- IC50 [3]: 16.6 µM
- Activity [12]: 0.33%
- Activity [13]: Active
- Flu intensity [14]: 8.25
- Activity [15]: Dose-dependent-effect
- Flu intensity [16]: 61.8
- Activity [17]: 74%
- viability at 3.7 µM [18]: 90.6%
- IC50 [4]: 16.2 µM
- Flu intensity [19]: 37.3
- Activity [20]: 28.9%
- Activity [21]: 0.15%
- Activity [22]: 6.48%
- Flu intensity [23]: 5.51
- Activity [24]: Active
- Activity [25]: 8.49%
- Activity [26]: 33%
- Activity [27]: 138%
- Activity [28]: Dose-dependent-effect
- selectivity ratio [29]: 2.5
- IC50 [30]: 38.1 µM
- Activity [31]: 125%
- selectivity ratio [32]: 2.5
- Activity [33]: Active
- viability at 7.3 µM [34]: 85.3%
- IC50 [5]: 14.5 µM
- Activity ([5]; dose <= 100.0 µM): Dose-dependent-effect
- Activity [35]: 21.6%
- Activity [36]: 150%
- Activity [37]: 6.06%
